Assay outcomes as filed in PubChem.
Shown are actives, neighbours in structure and some others; about 1.5% of the full set was active somewhere.
CaV13 FRET inh = Primary screen for inhibitors of IQ motif and Ca2+-dependent inactivation inhibitor domain binding in CACNA1D, Förster resonance energy transfer in living cells, …; HEK cells, CFP/YFP FRET ICDI-IQ, plate reader, 10 min; percent FRET-ratio fall versus neutral wells; inhibition, % at 12.3 µM; 340,000 tested, 0.098% active;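 active means mean replicate inhibition of at least 30% and at least 1% of replicates passing that level; inconclusive means only one of the two criteria is met; inactive means neither criterion is met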;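 further: 0% = median of the neutral control wells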
RanGTP-Impb inh = disruptors of Ran-importin-beta complex formation – biochemical, FRET, CFP-Ran, YFP-importin-beta, homogeneous, primary screen. cell-free CFP-Ran/YFP-importin-beta FRET ratio. inhibition, % (concentration not given with the values). 300,000 tested, 1.1% active;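 active means more than half of the replicate wells show a fall in the fluorescence ratio signal beyond about 16%, limit read from the data, passing the limit was not always enough; inconclusive means exactly half of the replicate wells pass the set limit; inactive means fewer than half of replicates pass the limit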;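 further: 0% = DMSO wells and 100% = Ran loaded with GDP instead of GTP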
Runt-SMMHC FRET = blocks binding of human RUNX1 Runt domain to CBFb-SMMHC | Q01196+Q13951 | Cerulean-Runt/Venus-CBFb-SMMHC FRET ratio 530/480, 1 h | inhibition, % at 20 µM | 220,000 tested, 0.74% active;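 active means mean inhibition across duplicate retests at 20 µM reaching about 50%, limit read from the data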;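 further: 0% = DMSO wells and 100% = wells with excess untagged CBFb-SMMHC; inhibitors lower the FRET ratio by blocking Runt binding to CBFb-SMMHC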
Target sequence (Q01196 whole entry, looked up, the tested form may be a part): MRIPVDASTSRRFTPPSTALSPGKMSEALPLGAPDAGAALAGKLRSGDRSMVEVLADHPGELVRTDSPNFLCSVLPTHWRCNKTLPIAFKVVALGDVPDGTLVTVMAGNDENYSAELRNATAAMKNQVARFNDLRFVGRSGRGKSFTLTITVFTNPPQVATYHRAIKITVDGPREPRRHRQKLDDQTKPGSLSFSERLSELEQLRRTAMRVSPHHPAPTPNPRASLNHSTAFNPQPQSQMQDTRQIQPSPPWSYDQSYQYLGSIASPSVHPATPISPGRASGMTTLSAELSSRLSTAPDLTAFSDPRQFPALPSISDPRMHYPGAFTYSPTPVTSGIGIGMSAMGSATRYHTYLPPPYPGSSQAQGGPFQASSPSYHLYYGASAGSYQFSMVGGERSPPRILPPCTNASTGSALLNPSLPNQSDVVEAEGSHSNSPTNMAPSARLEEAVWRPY
Target sequence (Q13951 whole entry, looked up, the tested form may be a part): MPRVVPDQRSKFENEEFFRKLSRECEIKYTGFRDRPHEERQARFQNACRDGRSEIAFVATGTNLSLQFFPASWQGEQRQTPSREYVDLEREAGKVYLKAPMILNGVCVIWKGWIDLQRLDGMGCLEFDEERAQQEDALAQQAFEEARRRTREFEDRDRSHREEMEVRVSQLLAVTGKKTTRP
Runt-CBFb FRET = inhibitors of human RUNX1 Runt domain binding to CBFb; Q01196+Q13951; Cerulean-Runt/Venus-CBFb FRET ratio 530/480, 1 h; 220,000 tested, 0.46% active; inhibition, % at 20 µM;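 active means inhibition over about 50% at 20 µM in the single-dose screen, limit read from the data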;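 further: 0% = DMSO wells and 100% = excess unlabeled CBFb competitor control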
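Measured by: fluorescence energy transfer, 422 nm excitation, 530/480 nm emission; Assay system: Cerulean-Runt domain; Medium: Tris pH 7.5 buffer with BSA; Measure: loss of energy transfer signal; Controls: 5 µM unlabeled CBFb as full-inhibition high control; Incubation: protein complex preformed 1 h, compound exposure 1 h, room temperature, dark.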
Hck-Nef inh = blocks Nef-activated human Hck kinase | 220,000 tested, 0.68% active | P08631 | Recombinant Hck-YEEI plus Nef, Z-Lyte FRET kinase assay | inhibition, % at 20 µM;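 active means Hck-Nef kinase inhibition above about 50%, limit read from the data; inactive means inhibition below that limit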;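 further: 0% = DMSO with Hck plus Nef and 100% = Hck alone without Nef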
The depositor's hits bear a star; ? = inconclusive; · = no result shown.

SMILES	CaV13 FRET inh	RanGTP-Impb inh	Runt-SMMHC FRET	Runt-CBFb FRET	Hck-Nef inh
COc1ccc(-c2sc3ccccc3c2-c2ccc(OCCN3CCCCC3)cc2)cc1	-8	·	·	·	·
Cn1nnnc1SCC(=O)Nc1ccc(Br)cc1Cl	·	4	4	-2	0
CNc1cccc(-c2cccc(O)c2)n1	-7	·	·	·	·
COc1ccc(C2OC34CCCCC3C(C#N)(C#N)C2(C#N)C(=N)O4)cc1 (stereo unspecified)	-8	43*	77*	32	1
CC1CN(c2nc3ccccn3c(=O)c2/C=C(\C#N)C(N)=O)CC(C)O1 (stereo unspecified)	-4	-1	8	94*	8
Cc1ccc(-n2nc3c(=O)n(CCCC(=O)N4CCCCC4)nc(C)c3c2C)cc1	-7	-3	·	·	·
COc1ccc2c(c1)C=C(C(=O)OCc1cccnc1)CO2	-13	?	-38	-9	20
CCCn1c(=N)c(S(=O)(=O)c2ccc(F)cc2)cc2c(=O)n3ccccc3nc21	21	176*	·	·	·
COc1ccccc1-n1c(SCC(=O)O)nnc1-c1ccc(S(=O)(=O)N2CCCCC2)cc1	-9	-2	-3	0	-1
CC(C)(C)NS(=O)(=O)c1ccc(CCC(=O)N2CCOCC2)cc1	-4	35*	1	2	-20
N#Cc1c(-c2ccccc2)c(C#N)c2nc3ccccc3n2c1N	-3	-4	94*	82*	17
O=C(NC1CC1)C1=C[C@H](c2ccc(C(F)(F)F)cc2)C[C@H](OCCCCO)O1	-11	1	·	·	·
CCOC(=O)c1cn(Cc2ccccc2)c2cc(C)nn2c1=O	-7	3	0	0	6
Fc1ccccc1-c1ccc(/C=N/Nc2nc3ccccc3[nH]2)o1	54*	·	77*	20	11
Cc1cc(C)nc(SCC(=O)NC2=NN=C(c3ccc(Br)cc3)CS2)n1	-8	38*	36	·	-1
CN(C)/C=C1/Sc2ccccc2C1=O	-2	19*	62	28	0
[O-]/[N+](=C\c1ccccc1)c1ccccc1	-10	·	·	·	·
CC1=C(C(=O)OCC2CCCO2)C(c2cccc(C(F)(F)F)c2)C2=C(CC(c3ccco3)CC2=O)N1 (stereo unspecified)	-5	5	32	18	3
COc1cccc(Nc2ccccc2C(=O)O)c1	-5	2	1	0	13
CCC1Sc2ccc(S(=O)(=O)CCC(=O)Nc3c(Cl)cc(OC)cc3OC)cc2NC1=O (stereo unspecified)	-2	1	·	·	·
Cc1cc(=O)oc2cc(OC(=O)CCN3C(=O)c4ccccc4C3=O)ccc12	-6	4	35	15	18
CCOc1ccc(S(=O)(=O)Nc2ccc(C(=O)N(CC)CC(=O)NCc3cccs3)cc2)cc1	55*	·	·	·	·
O=C(NOCc1ccccc1)c1ccc(Cl)cc1	-5	·	·	·	·
COc1cc2ccccc2cc1C(=O)Nc1sc2c(c1C(N)=O)CCN(C(C)C)C2	-6	47*	·	·	·
OCCC1CN(CC#Cc2ccccc2)CCN1C1CCCC1 (stereo unspecified)	-17	-1	3	2	23
SMILES	CaV13 FRET inh	RanGTP-Impb inh	Runt-SMMHC FRET	Runt-CBFb FRET	Hck-Nef inh
Cc1nc(C)c(-c2csc(Nc3cccc(O)c3)n2)s1	-5	-5	-3	0	51*
O=C(CCCc1nc2ccccc2s1)NCc1cccnc1	-7	6	-3	-1	9
COc1cccc(CNC(=O)C2CCC(CNc3nc(=S)[nH]c4ccccc34)CC2)c1 (stereo unspecified)	7	0	2	0	28
Cc1oc(C)c2c(=O)ccc3c(c12)OC(N)=C(C#N)C3c1ccccc1 (stereo unspecified)	-4	5	-1	6	-1
CC1C2(C)OC(=N)C(C#N)(C(C)O2)C1(C#N)C#N (stereo unspecified)	·	22*	52*	101*	11
Cc1ccn2c(=O)nc(SCC(=O)NC3CCCC3)nc2c1	-6	18*	·	·	·
CCc1cc2c(CN3CCN(CCO)CC3)cc(=O)oc2cc1O	-3	113*	62*	70*	32
O=C1CCC/C1=C\c1ccccc1	-2	149*	0	0	-6
COc1ccc(C2c3ccc(O)cc3Oc3ncn(CCN4CCOCC4)c(=N)c32)cc1 (stereo unspecified)	-6	2	12	8	22
